Results published in ChEMBL document CHEMBL1150225, “Cytotoxic cholestane glycosides from the bulbs of Ornithogalum saundersiae” (J Nat Prod, 2001).

How the values were obtained:
[1] = test system: SK-MEL-2; assay: Cytotoxicity against human SK-MEL-2 cells; assay type: functional
[2] = test system: SK-MEL-28; assay: Cytotoxicity against human SK-MEL-28 cells; assay type: functional
[3] = test system: RXF 393; assay: Cytotoxicity against human RXF393 cells; assay type: functional
[4] = test system: Malme-3M; assay: Cytotoxicity against human MALME-3M cells; assay type: functional
[5] = test system: UO-31; assay: Cytotoxicity against human UO31 cells; assay type: functional
[6] = test system: A498; assay: Cytotoxicity against human A498 cells; assay type: functional
[7] = test system: HOP-92; assay: Cytotoxicity against human HOP92 cells; assay type: functional
[8] = test system: NCI-H23; assay: Cytotoxicity against human NCI-H23 cells; assay type: functional
[9] = test system: OVCAR-3; assay: Cytotoxicity against human OVCAR-3 cells; assay type: functional
[10] = test system: HCC 2998; assay: Cytotoxicity against human HCC2998 cells; assay type: functional
[11] = test system: MCF7; assay: Cytotoxicity against human MCF7 cells; assay type: functional
[12] = test system: HT-29; assay: Cytotoxicity against human HT-29 cells; assay type: functional
[13] = test system: UACC-257; assay: Cytotoxicity against human UACC257 cells; assay type: functional
[14] = test system: NCI-H522; assay: Cytotoxicity against human NCI-H522 cells; assay type: functional
[15] = test system: IGROV-1; assay: Cytotoxicity against human IGROV1 cells; assay type: functional
[16] = test system: SNB-75; assay: Cytotoxicity against human SNB75 cells; assay type: functional
[17] = Cytotoxicity against human […] cells; assay type: functional
[18] = test system: ACHN; assay: Cytotoxicity against human ACHN cells; assay type: functional
[19] = test system: NCI-H460; assay: Cytotoxicity against human NCI-H460 cells; assay type: functional
[20] = test system: CAKI-1; assay: Cytotoxicity against human Caki1 cells; assay type: functional
[21] = test system: PC-3; assay: Cytotoxicity against human PC3 cells; assay type: functional
[22] = test system: DU-145; assay: Cytotoxicity against human DU145 cells; assay type: functional
[23] = Cytotoxicity against human MCF7/ADR cells; assay type: functional; conditions: NCI/ADR-RES
[24] = test system: HCT-15; assay: Cytotoxicity against human HCT15 cells; assay type: functional
[25] = test system: K562; assay: Cytotoxicity against human K562 cells; assay type: functional
[26] = test system: SR; assay: Cytotoxicity against human SR cells; assay type: functional
[27] = test system: NCI-H322M; assay: Cytotoxicity against human NCI-H322M cells; assay type: functional
[28] = test system: HL-60; assay: Cytotoxicity against human HL60 cells after 72 hrs by MTT assay; assay type: functional, cell-based; conditions: HL-60, 72 h
Summary of the method: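 HL-60 leukemia cells kept in RPMI 1640 with 10% fetal bovine serum, L-glutamine, 100 units/mL penicillin and 100 μg/mL streptomycin. Cells at 3 × 10^4 cells/mL exposed continuously to compound for 72 h. Growth read by MTT reduction. IC50 (50% inhibition) calculated from each compound's dose–response curve.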

[29] = test system: 786-0; assay: Cytotoxicity against human 786-0 cells; assay type: functional
[30] = test system: TK-10; assay: Cytotoxicity against human TK10 cells; assay type: functional
[31] = read-out: pLC50 (the source's name) (converted)

With COc1ccc(C(=O)O[C@H]2[C@H](O[C@@H]3[C@@H](OC(C)=O)[C@H](O[C@H]4C[C@H]5[C@@H]6CC=C7C[C@@H](O)CC[C@]7(C)[C@H]6CC[C@]5(C)[C@@]4(O)[C@H](C)C(=O)CCC(C)C)OC[C@@H]3O)OC[C@@H](O)[C@@H]2O)cc1 the CC50 [1, 31] was 5500 nM, the TGI ([1]; read-out: pTGI (converted)) was 17 nM and the GI50 [2] was 0.182 nM. The CC50 [2, 31] was 25.7 nM, the TGI ([2]; read-out: pTGI (converted)) was 1.1 nM and the GI50 [3] was 0.0708 nM. The CC50 [3, 31] was 407 nM, the TGI ([3]; read-out: pTGI (converted)) was 18.2 nM and the GI50 [4] was 0.631 nM. The CC50 [4, 31] was 2400 nM, the TGI ([4]; read-out: pTGI (converted)) was 2.29 nM and the GI50 [5] was 0.617 nM. The CC50 [5, 31] was 30.2 nM, the TGI ([5]; read-out: pTGI (converted)) was 1.41 nM and the GI50 [6] was 0.24 nM. For the same compound, the CC50 [6, 31] was 141 nM, the TGI ([6]; read-out: pTGI (converted)) was 2.19 nM and the GI50 [7] was 1.1 nM. It also gave a CC50 [7, 31] of 3020 nM, a TGI ([7]; read-out: pTGI (converted)) of 32.4 nM and a GI50 [8] of 0.363 nM. It also gave a CC50 [8, 31] of 1290 nM, a TGI ([8]; read-out: pTGI (converted)) of 110 nM and a GI50 [9] of 9.55 nM. The CC50 [9, 31] was 4680 nM, the TGI ([9]; read-out: pTGI (converted)) was 2000 nM and the GI50 [10] was 30.2 nM. It also gave a CC50 [10, 31] of 4370 nM, a TGI ([10]; read-out: pTGI (converted)) of 1910 nM and a GI50 [11] of 0.813 nM. It also gave a CC50 [11, 31] of 3630 nM, a TGI ([11]; read-out: pTGI (converted)) of 1200 nM and a GI50 [12] of 0.363 nM. For the same compound, the CC50 [12, 31] was 3720 nM, the TGI ([12]; read-out: pTGI (converted)) was 302 nM and the GI50 [13] was 0.933 nM. For the same compound, the CC50 [13, 31] was 40.7 nM, the TGI ([13]; read-out: pTGI (converted)) was 1.29 nM and the GI50 [14] was 0.363 nM. For the same compound, the CC50 [14, 31] was 324 nM, the TGI ([14]; read-out: pTGI (converted)) was 5.37 nM and the GI50 [15] was 1.51 nM. The CC50 [15, 31] was 6920 nM, the TGI ([15]; read-out: pTGI (converted)) was 1910 nM and the GI50 [16] was 0.0417 nM. It also gave a CC50 [16, 31] of 3020 nM, a TGI ([16]; read-out: pTGI (converted)) of 3.24 nM and a GI50 [17] of 0.038 nM. The CC50 [17, 31] was 2090 nM, the TGI ([17]; read-out: pTGI (converted)) was 0.219 nM and the GI50 [18] was 7.94 nM. The CC50 [18, 31] was 7240 nM, the TGI ([18]; read-out: pTGI (converted)) was 2190 nM and the GI50 [19] was 0.159 nM. It also gave a CC50 [19, 31] of 2190 nM, a TGI ([19]; read-out: pTGI (converted)) of 33.9 nM and a GI50 [20] of 1.7 nM. It also gave a CC50 [20, 31] of 871 nM, a TGI ([20]; read-out: pTGI (converted)) of 49 nM and a GI50 [21] of 0.209 nM. The CC50 [21, 31] was 389 nM, the TGI ([21]; read-out: pTGI (converted)) was 1.58 nM and the GI50 [22] was 3.71 nM. The CC50 [22, 31] was 4270 nM, the TGI ([22]; read-out: pTGI (converted)) was 1510 nM and the GI50 [23] was 24 nM. It also gave a CC50 [23, 31] of 6610 nM, a TGI ([23]; read-out: pTGI (converted)) of 2000 nM and a GI50 [24] of 11 nM. It also gave a CC50 [24, 31] of 692 nM, a TGI ([24]; read-out: pTGI (converted)) of 95.5 nM and a GI50 [25] of 0.219 nM. For the same compound, the CC50 [25, 31] was 10000 nM, the TGI ([25]; read-out: pTGI (converted)) was 14.1 nM and the GI50 [26] was 0.12 nM. The CC50 [26, 31] was 6310 nM, the TGI ([26]; read-out: pTGI (converted)) was 129 nM and the GI50 [27] was 26.9 nM. For the same compound, the CC50 [27, 31] was 5010 nM, the TGI ([27]; read-out: pTGI (converted)) was 1290 nM and the GI50 [28] was 0.0347 nM. For the same compound, the IC50 [28] was 0.25 nM, the TGI ([28]; read-out: pTGI (converted)) was 182 nM and the GI50 [29] was 0.0617 nM. The CC50 [29, 31] was 3470 nM, the TGI ([29]; read-out: pTGI (converted)) was 1200 nM and the GI50 [30] was 77.6 nM. The CC50 [30, 31] was 8910 nM and the TGI ([30]; read-out: pTGI (converted)) was 1910 nM.
